pIC50: −log10 of the molar value.
Tests used:
[1] = Cytotoxicity activity against human MDA-MB cells assessed as reduction in cell viability incubated for 72 hrs by MTT assay; format: cell-based
A549 = experiment: Cytotoxicity activity against human A549 cells assessed as reduction in cell viability incubated for 72 hrs by MTT assay; format: cell-based; settings: A549, 72 h
T98G = experiment: Cytotoxicity activity against human T98G cells assessed as reduction in cell viability incubated for 72 hrs by MTT assay; format: cell-based
[2] = Cytotoxicity activity against human SK-MEL-8 cells assessed as reduction in cell viability incubated for 72 hrs by MTT assay; format: cell-based
WI-38 = experiment: Cytotoxicity activity against human WI38 cells assessed as reduction in cell viability incubated for 72 hrs by MTT assay; format: cell-based; settings: WI-38, 72 h
SNB-19 [3] = experiment: Cytotoxicity activity against human SNB19 cells assessed as reduction in cell viability incubated for 72 hrs by MTT assay; format: cell-based; settings: SNB-19, 72 h
[4] = target: Tyrosyl-DNA phosphodiesterase 1 (Homo sapiens, UniProt Q9NUW8); experiment: Inhibition of recombinant TDP1 (unknown origin) using 5'-(5,6 FAM-aac gtc agg gtc ttc c-BHQ1)-3' as substrate measured every 55 secs for 8 mins by fluorescence based assay
Summary of the method: (§1)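 Purified TDP1, either wild-type or the H493R mutant, tested against the fluorogenic substrate. The IC50 is the compound concentration that cuts enzyme activity by 50%.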

MCF7 = experiment: Cytotoxicity activity against human MCF7 cells assessed as reduction in cell viability incubated for 72 hrs by MTT assay; format: cell-based; settings: MCF7, 72 h
[5] = target: Poly [ADP-ribose] polymerase 2 (Homo sapiens) (UniProt Q9UGN5); experiment: Inhibition of PARP2 (unknown origin) assessed as residual activity at 100 uM relative to control
[6] = target: Tyrosyl-DNA phosphodiesterase 1 (Homo sapiens, UniProt Q9NUW8, H493R); experiment: Inhibition of recombinant TDP1 H493R mutant (unknown origin) using 5'-(5,6 FAM-aac gtc agg gtc ttc c-BHQ1)-3' as substrate measured every 55 secs for 8 mins by fluorescence based assay; summary of the method: as §1
U-937 = experiment: Cytotoxicity activity against human U937 cells assessed as reduction in cell viability incubated for 72 hrs by MTT assay; format: cell-based; settings: U-937, 72 h
U-87 MG [7] = experiment: Cytotoxicity activity against human U87MG cells assessed as reduction in cell viability incubated for 72 hrs by MTT assay; format: cell-based, U-87MG ATCC
[8] = target: Poly [ADP-ribose] polymerase 1 (Homo sapiens) (UniProt P09874); experiment: Inhibition of PARP1 (unknown origin) assessed as residual activity at 100 uM relative to control
U-87 MG [9] = experiment: Potentiation of TMZ-induced cytotoxicity against human U87MG cells assessed as reduction in cell viability at 100 uM incubated for 72 hrs in presence of 2500 uM TMZ by MTT assay relative to TMZ alone; format: functional, U-87MG ATCC
U-87 MG [10] = experiment: Potentiation of TMZ-induced cytotoxicity against human U87MG cells assessed as combination index at 100 uM incubated for 72 hrs in presence of 2000 uM TMZ by MTT assay; format: functional, U-87MG ATCC
U-87 MG [11] = experiment: Potentiation of TMZ-induced cytotoxicity against human U87MG cells assessed as reduction in cell viability at 100 uM incubated for 72 hrs in presence of 2000 uM TMZ by MTT assay relative to TMZ alone; format: functional, U-87MG ATCC
SNB-19 [12] = experiment: Potentiation of TMZ-induced cytotoxicity against human SNB19 cells assessed as cell viability at 100 uM incubated for 72 hrs in presence of 1250 uM TMZ by MTT assay (Rvb =100%); format: functional
U-87 MG [13] = experiment: Potentiation of TMZ-induced cytotoxicity against human U87MG cells assessed as cell viability at 100 uM incubated for 72 hrs in presence of 2000 uM TMZ by MTT assay (reference value: 100%); format: functional, U-87MG ATCC
SNB-19 [14] = experiment: Potentiation of TMZ-induced cytotoxicity against human SNB19 cells assessed as combination index at 100 uM incubated for 72 hrs in presence of 1250 uM TMZ by MTT assay; format: functional
SNB-19 [15] = experiment: Potentiation of TMZ-induced cytotoxicity against human SNB19 cells assessed as combination index at 75 uM incubated for 72 hrs in presence of 2000 uM TMZ by MTT assay; format: functional
U-87 MG [16] = experiment: Potentiation of TMZ-induced cytotoxicity against human U87MG cells assessed as cell viability at 100 uM incubated for 72 hrs in presence of 2500 uM TMZ by MTT assay (reference value: 100%); format: functional, U-87MG ATCC
U-87 MG [17] = experiment: Potentiation of TMZ-induced cytotoxicity against human U87MG cells assessed as combination index at 100 uM incubated for 72 hrs in presence of 2500 uM TMZ by MTT assay; format: functional, U-87MG ATCC
SNB-19 [18] = experiment: Potentiation of TMZ-induced cytotoxicity against human SNB19 cells assessed as cell viability at 75 uM incubated for 72 hrs in presence of 2000 uM TMZ by MTT assay (Rvb =100%); format: functional
SNB-19 [19] = experiment: Potentiation of TMZ-induced cytotoxicity against human SNB19 cells assessed as reduction in cell viability at 100 uM incubated for 72 hrs in presence of 1250 uM TMZ by MTT assay relative to TMZ alone; format: functional
SNB-19 [20] = experiment: Potentiation of TMZ-induced cytotoxicity against human SNB19 cells assessed as reduction in cell viability at 75 uM incubated for 72 hrs in presence of 2000 uM TMZ by MTT assay relative to TMZ alone; format: functional

Poly [ADP-ribose] polymerase 1 (Homo sapiens), sequence (P09874 whole entry): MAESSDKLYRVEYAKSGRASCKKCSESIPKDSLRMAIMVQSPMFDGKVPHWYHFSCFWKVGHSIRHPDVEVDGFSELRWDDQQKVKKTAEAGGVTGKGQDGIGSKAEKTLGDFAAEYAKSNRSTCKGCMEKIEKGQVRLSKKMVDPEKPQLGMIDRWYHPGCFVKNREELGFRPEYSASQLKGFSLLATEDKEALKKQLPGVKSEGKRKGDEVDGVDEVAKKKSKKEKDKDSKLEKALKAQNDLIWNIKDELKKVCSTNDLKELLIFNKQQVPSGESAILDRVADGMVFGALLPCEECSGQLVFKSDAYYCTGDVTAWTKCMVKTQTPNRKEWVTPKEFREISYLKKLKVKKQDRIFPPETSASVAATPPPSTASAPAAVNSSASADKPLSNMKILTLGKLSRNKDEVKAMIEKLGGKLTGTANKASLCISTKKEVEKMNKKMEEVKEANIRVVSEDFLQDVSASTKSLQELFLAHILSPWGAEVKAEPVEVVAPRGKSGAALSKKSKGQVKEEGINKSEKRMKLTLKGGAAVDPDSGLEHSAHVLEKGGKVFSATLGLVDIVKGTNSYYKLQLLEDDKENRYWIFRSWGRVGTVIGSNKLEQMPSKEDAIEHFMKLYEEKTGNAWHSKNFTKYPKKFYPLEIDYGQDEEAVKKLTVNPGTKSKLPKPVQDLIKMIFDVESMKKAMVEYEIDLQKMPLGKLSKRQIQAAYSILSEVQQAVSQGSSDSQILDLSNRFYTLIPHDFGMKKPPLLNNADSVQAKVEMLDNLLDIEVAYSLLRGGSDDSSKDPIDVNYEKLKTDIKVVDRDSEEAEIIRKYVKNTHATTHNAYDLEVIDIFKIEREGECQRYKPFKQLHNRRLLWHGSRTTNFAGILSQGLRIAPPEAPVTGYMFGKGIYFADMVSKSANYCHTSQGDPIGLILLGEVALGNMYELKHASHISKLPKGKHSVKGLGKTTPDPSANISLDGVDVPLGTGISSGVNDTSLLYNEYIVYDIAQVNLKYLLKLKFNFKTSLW
Poly [ADP-ribose] polymerase 2 (Homo sapiens), sequence (Q9UGN5 whole entry): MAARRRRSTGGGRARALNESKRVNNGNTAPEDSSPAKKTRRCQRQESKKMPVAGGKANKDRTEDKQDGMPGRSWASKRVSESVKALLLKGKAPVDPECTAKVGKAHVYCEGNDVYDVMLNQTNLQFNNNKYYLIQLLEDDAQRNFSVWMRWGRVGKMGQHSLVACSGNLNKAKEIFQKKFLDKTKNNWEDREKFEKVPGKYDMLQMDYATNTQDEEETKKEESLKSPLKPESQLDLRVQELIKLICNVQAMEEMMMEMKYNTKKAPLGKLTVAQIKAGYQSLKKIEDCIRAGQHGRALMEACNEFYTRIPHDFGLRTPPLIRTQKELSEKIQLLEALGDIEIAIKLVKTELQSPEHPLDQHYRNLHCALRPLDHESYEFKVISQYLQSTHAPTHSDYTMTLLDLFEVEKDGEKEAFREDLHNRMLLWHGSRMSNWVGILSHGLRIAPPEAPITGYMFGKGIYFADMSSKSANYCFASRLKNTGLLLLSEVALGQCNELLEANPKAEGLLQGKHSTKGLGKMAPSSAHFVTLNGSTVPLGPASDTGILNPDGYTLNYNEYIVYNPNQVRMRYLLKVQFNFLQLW
Tyrosyl-DNA phosphodiesterase 1 (Homo sapiens, UniProt Q9NUW8), sequence (Q9NUW8 whole entry): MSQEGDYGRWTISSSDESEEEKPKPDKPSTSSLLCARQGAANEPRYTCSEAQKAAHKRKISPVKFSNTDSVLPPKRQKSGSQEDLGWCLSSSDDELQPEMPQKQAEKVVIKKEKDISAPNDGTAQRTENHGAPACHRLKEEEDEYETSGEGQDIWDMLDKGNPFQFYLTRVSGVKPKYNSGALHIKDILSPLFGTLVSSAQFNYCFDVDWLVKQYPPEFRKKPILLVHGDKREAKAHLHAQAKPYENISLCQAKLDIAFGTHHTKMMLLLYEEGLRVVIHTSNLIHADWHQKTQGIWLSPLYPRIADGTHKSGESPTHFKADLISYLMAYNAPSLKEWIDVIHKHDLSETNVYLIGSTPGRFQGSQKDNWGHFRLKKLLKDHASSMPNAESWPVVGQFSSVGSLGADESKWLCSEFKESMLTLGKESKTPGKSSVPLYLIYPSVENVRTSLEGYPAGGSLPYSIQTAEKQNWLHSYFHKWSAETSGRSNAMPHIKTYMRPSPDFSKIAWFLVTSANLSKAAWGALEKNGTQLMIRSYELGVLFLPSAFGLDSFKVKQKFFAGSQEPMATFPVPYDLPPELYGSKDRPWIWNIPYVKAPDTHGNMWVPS
Tyrosyl-DNA phosphodiesterase 1 (Homo sapiens, UniProt Q9NUW8, H493R), sequence (Q9NUW8 whole entry H493R): as the sequence (Q9NUW8 whole entry) above, with H493R counted along it

SMILES	pIC50 [4]	Activity [5] [%]	pIC50 [6]	Activity [8] [%]	pIC50 [1]	pIC50 (A549)	pIC50 (T98G)	pIC50 [2]	pIC50 (WI-38)	pIC50 (SNB-19 [3])	pIC50 (MCF7)	pIC50 (U-937)	pIC50 (U-87 MG [7])	fold change (FC) (U-87 MG [9])	CI (U-87 MG [10])	Activity (SNB-19 [12]) [%]	Activity (U-87 MG [13]) [%]	CI (SNB-19 [14])	CI (SNB-19 [15])	Activity (U-87 MG [16]) [%]	other results
CC(C)c1ccc2c(c1)CC[C@H]1[C@](C)(CNC(=O)NCC3(C)CC(NC(=O)NC[C@]4(C)CCC[C@]5(C)c6ccc(C(C)C)cc6CC[C@@H]45)CC(C)(C)C3)CCC[C@]21C (some centres not stated)	7.05	94	5.27	92	< 4.00	< 4.00	< 4.00	< 4.00	< 4.00	< 4.00	< 4.00	< 4.00	< 4.00	1.1	1.7	97.3	109.2	0.97	0.34	90.9	CI (U-87 MG [17]): 0.77; Activity (SNB-19 [18]): 89%; fold change (FC) (SNB-19 [20]): 1.1
C=CCNC(=S)NC[C@]1(C)CCC[C@]2(C)c3ccc(C(C)C)cc3CC[C@@H]12	6.24	98	< 4.30	104	< 4.00	4.00	< 4.00	< 4.00	4.30	> 5.00	5.00	4.65	< 4.00	–	–	–	–	–	–	–	–
Cc1ccc(NC(=O)NC[C@]2(C)CCC[C@]3(C)c4ccc(C(C)C)cc4CC[C@@H]23)cc1NC(=O)NC[C@]1(C)CCC[C@]2(C)c3ccc(C(C)C)cc3CC[C@@H]12	6.96	135	5.27	83	< 4.00	< 4.00	< 4.00	< 4.00	< 4.00	< 4.00	< 4.00	< 4.00	< 4.00	1.2	1.03	99.5	100.7	0.99	0.27	82.1	CI (U-87 MG [17]): 0.63; Activity (SNB-19 [18]): 84.4%; fold change (FC) (SNB-19 [20]): 1.2
CCNC(=O)NC[C@]1(C)CCC[C@]2(C)c3ccc(C(C)C)cc3CC[C@@H]12	5.43	116	< 4.30	100	< 4.00	< 4.00	< 4.00	< 4.00	–	> 5.00	–	4.46	< 4.00	–	–	–	–	–	–	–	–
CCNC(=S)NC[C@]1(C)CCC[C@]2(C)c3ccc(C(C)C)cc3CC[C@@H]12	5.64	116	< 4.30	100	< 4.00	< 4.00	< 4.00	< 4.00	–	> 5.00	–	4.73	< 4.00	–	–	–	–	–	–	–	–
CC(C)c1ccc2c(c1)CC[C@H]1[C@](C)(CNC(=O)NCCCCCCNC(=O)NC[C@]3(C)CCC[C@]4(C)c5ccc(C(C)C)cc5CC[C@@H]34)CCC[C@]21C	6.72	142	5.03	99	< 4.00	< 4.00	< 4.00	< 4.00	< 4.00	< 4.00	< 4.00	< 4.00	< 4.00	1.7	1.79	88.9	109.8	0.92	0.15	59.3	CI (U-87 MG [17]): 0.43; Activity (SNB-19 [18]): 70.3%; fold change (FC) (SNB-19 [20]): 1.4
CC(C)c1ccc2c(c1)CC[C@H]1[C@](C)(CNC(=O)Nc3ccc(Cl)cc3)CCC[C@]21C	6.55	93	4.47	93	< 4.00	< 4.00	4.67	< 4.00	< 4.00	> 5.00	4.28	4.82	< 4.00	–	–	–	–	–	–	–	–

More lines, in order of rising pIC50 [4], values ahead:

pIC50 [4]	Activity [5] [%]	pIC50 [6]	Activity [8] [%]	SMILES	pIC50 [1]	pIC50 (A549)	pIC50 (T98G)	pIC50 [2]	pIC50 (WI-38)	pIC50 (SNB-19 [3])	pIC50 (MCF7)	pIC50 (U-937)	pIC50 (U-87 MG [7])	fold change (FC) (U-87 MG [9])	CI (U-87 MG [10])	Activity (SNB-19 [12]) [%]	Activity (U-87 MG [13]) [%]	CI (SNB-19 [14])	CI (SNB-19 [15])	Activity (U-87 MG [16]) [%]	other results
5.83	114	< 4.30	110	CNC(=S)NC[C@]1(C)CCC[C@]2(C)c3ccc(C(C)C)cc3CC[C@@H]12	< 4.00	4.71	4.13	< 4.00	–	> 5.00	–	4.77	< 4.00	–	–	–	–	–	–	–	–
6.02	129	4.62	106	CC(C)c1ccc2c(c1)CC[C@H]1[C@](C)(CNC(=O)Nc3ccccc3)CCC[C@]21C	< 4.00	< 4.00	< 4.00	< 4.00	< 4.00	4.77	< 4.00	< 4.00	< 4.00	–	–	–	–	–	–	–	–
6.15	116	4.70	98	CC(C)c1ccc2c(c1)CC[C@H]1[C@](C)(CNC(=S)Nc3ccccc3)CCC[C@]21C	< 4.00	< 4.00	–	< 4.00	4.15	–	4.59	< 4.00	< 4.00	–	–	–	–	–	–	–	–
6.30	99	4.41	96	CC(C)c1ccc2c(c1)CC[C@H]1[C@](C)(CNC(=O)NC3CCCCC3)CCC[C@]21C	< 4.00	< 4.00	< 4.00	< 4.00	4.28	> 5.00	< 4.00	< 4.00	< 4.00	–	–	–	–	–	–	–	–
7.00	107	4.71	79	CC(C)c1ccc2c(c1)CC[C@H]1[C@](C)(CNC(=O)NC34CC5CC(CC(C5)C3)C4)CCC[C@]21C	< 4.00	< 4.00	< 4.00	< 4.00	–	< 4.00	–	–	< 4.00	1.7	0.44	61.3	72	0.25	0.13	58.2	fold change (FC) (U-87 MG [11]): 1.4; CI (U-87 MG [17]): 0.43; Activity (SNB-19 [18]): 63.7%; fold change (FC) (SNB-19 [19]): 1.6; fold change (FC) (SNB-19 [20]): 1.6
